Assay results from ChEMBL document CHEMBL3351252, “Design, synthesis, and structure-activity relationship studies of a series of [4-(4-carboxamidobutyl)]-1-arylpiperazines: insights into structural features contributing to dopamine D3 versus D2 receptor subtype selectivity” (J Med Chem, 2014).
Active and inactive are the calls of the source. No cut-off for these calls is given here.

Species on record: Homo sapiens
Experiment: Selectivity index, ratio of IC50 for human D2LR to IC50 for human D3R by beta-galactosidase based beta-arrestin recruitment assay
Conditions: not given

Row | Ratio IC50 | SMILES
1 | 22 | CN(C)Cc1c(C(=O)NCCCCN2CCN(c3cc(C(F)(F)F)nc(C(C)(C)C)n3)CC2)[nH]c2ccccc12

Species on record: Homo sapiens
Experiment: Selectivity index, ratio of Ki for human D2LR to Ki or human D3R
Conditions: not given

Row | SMILES | Ratio Ki
2 | N#Cc1cc(N2CCN(CCCCNC(=O)c3cn4ccccc4n3)CC2)cc(C(F)(F)F)c1 | 30
3 | Cc1cc(N2CCN(CCCCNC(=O)c3cn4ccccc4n3)CC2)nc(C(F)(F)F)n1 | 25
4 | CC(C)(C)c1nc(N2CCN(CCCCNC(=O)c3sc4ncccc4c3N)CC2)cc(C(F)(F)F)n1 | 14
5 | CC(C)(C)c1nc(N2CCN(CCCCNC(=O)c3cc4cccnc4s3)CC2)cc(C(F)(F)F)n1 | 21
6 | O=C(NCCCCN1CCN(c2ccc3ccccc3n2)CC1)c1cn2ccccc2n1 | 20

Results, then the compound that gave them:

Row | Ratio Ki | SMILES
7 | 18 | O=C(NCCCCN1CCN(c2ccccc2)CC1)c1cn2ccccc2n1
8 | 11 | CC(C)(C)c1cc(N2CCN(CCCCNC(=O)c3cn4ccccc4n3)CC2)cc(C(C)(C)C)c1
9 | 19 | CC(C)(C)c1cc(N2CCN(CCCCNC(=O)c3cn4ccccc4n3)CC2)nc(C(C)(C)C)n1
10 | 21 | CN(C)Cc1c(C(=O)NCCCCN2CCN(c3cc(C(F)(F)F)nc(C(C)(C)C)n3)CC2)[nH]c2ccccc12
11 | 12 | Cc1nc(N2CCN(CCCCNC(=O)c3cn4ccccc4n3)CC2)cc(C(F)(F)F)n1

The compounds below were run against T1, D(3) dopamine receptor (Homo sapiens, UniProt P35462). Conditions: CHO, 10 uM.
T1 sequence (P35462 whole entry): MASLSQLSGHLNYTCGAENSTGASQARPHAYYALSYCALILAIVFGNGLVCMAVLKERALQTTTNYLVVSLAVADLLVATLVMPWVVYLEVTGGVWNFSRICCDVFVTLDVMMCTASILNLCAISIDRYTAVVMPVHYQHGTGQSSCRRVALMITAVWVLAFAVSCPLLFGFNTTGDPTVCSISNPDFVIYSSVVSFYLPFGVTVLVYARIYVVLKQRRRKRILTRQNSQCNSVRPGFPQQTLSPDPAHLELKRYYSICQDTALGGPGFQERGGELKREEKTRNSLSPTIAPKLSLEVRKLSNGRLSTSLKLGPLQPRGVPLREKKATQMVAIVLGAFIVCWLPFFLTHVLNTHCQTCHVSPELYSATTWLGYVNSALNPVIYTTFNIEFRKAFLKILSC

Row | inhibition [%] | SMILES
12 | 40 | CC(C)(C)c1nc(N2CCN(CCCCNC(=O)[C@H]3CC[C@H](c4ccccc4)CC3)CC2)cc(C(F)(F)F)n1

What follows are compounds tested against T2, D(2) dopamine receptor (Homo sapiens, UniProt P14416) (assay: Inverse agonist activity at human D2LR expressed in CHO-K1 cells assessed as inhibition of basal activity by beta-galactosidase based beta-arrestin recruitment assay). Conditions: not given.
Format: cell-based
How it was run: (§1)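 CHO-K1 cells expressing human D2L receptor, β-arrestin/β-galactosidase fragment-complementation assay. Cells plated 2500/well and grown 48 h at 37 °C. Test compounds given at 11 half-log points from 5 μM, 120 min at 37 °C. Detection reagent added and chemiluminescence read. Results given as % stimulation or inhibition of basal luminescence. Compounds counterscreened for β-gal inhibition.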

T2 sequence (P14416 whole entry): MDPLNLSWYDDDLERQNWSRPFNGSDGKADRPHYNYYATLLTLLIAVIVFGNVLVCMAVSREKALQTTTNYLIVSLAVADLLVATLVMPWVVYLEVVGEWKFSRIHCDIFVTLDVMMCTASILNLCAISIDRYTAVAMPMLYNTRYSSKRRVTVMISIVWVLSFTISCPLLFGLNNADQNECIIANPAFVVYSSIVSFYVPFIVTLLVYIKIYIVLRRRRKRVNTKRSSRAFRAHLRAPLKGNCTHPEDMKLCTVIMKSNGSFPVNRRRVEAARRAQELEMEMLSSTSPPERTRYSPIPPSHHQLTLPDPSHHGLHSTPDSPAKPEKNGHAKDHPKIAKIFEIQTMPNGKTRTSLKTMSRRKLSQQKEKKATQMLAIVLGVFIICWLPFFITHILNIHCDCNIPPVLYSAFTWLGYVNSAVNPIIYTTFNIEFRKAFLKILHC

Row | inhibition | SMILES
13 | inactive | CC(C)(C)c1nc(N2CCN(CCCCNC(=O)[C@H]3CC[C@H](c4ccccc4)CC3)CC2)cc(C(F)(F)F)n1
14 | inactive | CC(C)(C)c1nc(N2CCN(CCCCNC(=O)c3cn4nc(Cl)ccc4n3)CC2)cc(C(F)(F)F)n1

What follows are compounds tested against T2, D(2) dopamine receptor (assay: Agonist activity at human D2LR expressed in CHO-K1 cells assessed as stimulation of basal activity by beta-galactosidase based beta-arrestin recruitment assay). Conditions: not given.
Format: cell-based
How it was run: as §1

Row | Activity | SMILES
15 | inactive | CC(C)(C)c1nc(N2CCN(CCCCNC(=O)[C@H]3CC[C@H](c4ccccc4)CC3)CC2)cc(C(F)(F)F)n1
16 | inactive | CC(C)(C)c1nc(N2CCN(CCCCNC(=O)c3cn4nc(Cl)ccc4n3)CC2)cc(C(F)(F)F)n1

These compounds were tested against T1, D(3) dopamine receptor (assay: Inverse agonist activity at D3R in human U2OS cells assessed as inhibition of basal activity at 500 nM by beta-galactosidase based beta-arrestin recruitment assay). Conditions: not given.
Format: cell-based

Row | inhibition [%] | SMILES
17 | < 21 | CN(C)Cc1c(C(=O)NCCCCN2CCN(c3cc(C(F)(F)F)nc(C(C)(C)C)n3)CC2)[nH]c2ccccc12

What follows are compounds tested against T2, D(2) dopamine receptor (assay: Agonist activity at human D2R expressed in CHO cells assessed as stimulation of mitogenesis at 10 uM after 24 hrs by [3H]thymidine uptake assay relative to quinpirole). Conditions: not given.
Format: cell-based
How it was run: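 CHOp-D2 cells grown 48–72 h, then serum-starved 24 h. Exposed to 10 μM compound in serum-free α-MEM for 24 h at 37 °C. Pulsed 2 h with 0.25 μCi [3H]thymidine, trypsinized, filtered and counted. Stimulation expressed relative to maximal quinpirole. Two independent experiments.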

Row | Activity [%] | SMILES
18 | < 1 | CC(C)(C)c1nc(N2CCN(CCCCNC(=O)c3cn4nc(Cl)ccc4n3)CC2)cc(C(F)(F)F)n1

Each compound was assayed against T2, D(2) dopamine receptor (assay: Antagonist activity against human D2LR expressed in CHOK1 cells assessed as inhibition of pergolide-induced beta-arrestin translocation by beta-galactosidase based beta-arrestin recruitment assay). Conditions: not given.
Format: cell-based, CHO-K1

Row | IC50 [nM] | SMILES
19 | 22 | CC(C)(C)c1nc(N2CCN(CCCCNC(=O)c3cn4nc(Cl)ccc4n3)CC2)cc(C(F)(F)F)n1
20 | 311 | CN(C)Cc1c(C(=O)NCCCCN2CCN(c3cc(C(F)(F)F)nc(C(C)(C)C)n3)CC2)[nH]c2ccccc12

What follows are compounds tested against T2, D(2) dopamine receptor (assay: Displacement of [125I]IABN from human D2LR expressed in HEK293 cell membranes by gamma counting method). Conditions: not given.

Row | SMILES | Ki [nM]
21 | N#Cc1cc(N2CCN(CCCCNC(=O)c3cn4ccccc4n3)CC2)cc(C(F)(F)F)c1 | 191
22 | Cc1cc(N2CCN(CCCCNC(=O)c3cn4ccccc4n3)CC2)nc(C(F)(F)F)n1 | 3650
23 | CC(C)(C)c1nc(N2CCN(CCCCNC(=O)c3sc4ncccc4c3N)CC2)cc(C(F)(F)F)n1 | 481
24 | CC(C)(C)c1nc(N2CCN(CCCCNC(=O)c3cc4cccnc4s3)CC2)cc(C(F)(F)F)n1 | 683
25 | O=C(NCCCCN1CCN(c2ccc3ccccc3n2)CC1)c1cn2ccccc2n1 | 1560

Second part, the compound after the results:

Row | Ki [nM] | SMILES
26 | 178 | O=C(NCCCCN1CCN(c2ccccc2)CC1)c1cn2ccccc2n1
27 | 1300 | CC(C)(C)c1cc(N2CCN(CCCCNC(=O)c3cn4ccccc4n3)CC2)cc(C(C)(C)C)c1
28 | 527 | CN(C)Cc1c(C(=O)NCCCCN2CCN(c3cc(C(F)(F)F)nc(C(C)(C)C)n3)CC2)[nH]c2ccccc12
29 | 24900 | Cc1nc(N2CCN(CCCCNC(=O)c3cn4ccccc4n3)CC2)cc(C(F)(F)F)n1

The compounds below were run against T1, D(3) dopamine receptor (assay: Antagonist activity against D3R in human U2OS cells assessed as inhibition of (+)-PD128907-induced beta-arrestin translocation by beta-galactosidase based beta-arrestin recruitment assay). Conditions: not given.
Format: cell-based

Row | IC50 [nM] | SMILES
30 | 14 | CN(C)Cc1c(C(=O)NCCCCN2CCN(c3cc(C(F)(F)F)nc(C(C)(C)C)n3)CC2)[nH]c2ccccc12

Each compound was assayed against T1, D(3) dopamine receptor. Conditions: CHO, 1 uM.

Row | inhibition [%] | SMILES
31 | < 30 | CC(C)(C)c1nc(N2CCN(CCCCNC(=O)[C@H]3CC[C@H](c4ccccc4)CC3)CC2)cc(C(F)(F)F)n1

The compounds below were run against T1, D(3) dopamine receptor (assay: Displacement of [125I]IABN from human D3R expressed in HEK293 cell membranes by gamma counting method). Conditions: not given.

Row | SMILES | Ki [nM]
32 | N#Cc1cc(N2CCN(CCCCNC(=O)c3cn4ccccc4n3)CC2)cc(C(F)(F)F)c1 | 6.4
33 | Cc1cc(N2CCN(CCCCNC(=O)c3cn4ccccc4n3)CC2)nc(C(F)(F)F)n1 | 148
34 | CC(C)(C)c1nc(N2CCN(CCCCNC(=O)c3sc4ncccc4c3N)CC2)cc(C(F)(F)F)n1 | 35
35 | CC(C)(C)c1nc(N2CCN(CCCCNC(=O)c3cc4cccnc4s3)CC2)cc(C(F)(F)F)n1 | 32
36 | O=C(NCCCCN1CCN(c2ccc3ccccc3n2)CC1)c1cn2ccccc2n1 | 77

The next lines start with the values.

Row | Ki [nM] | SMILES
37 | 10 | O=C(NCCCCN1CCN(c2ccccc2)CC1)c1cn2ccccc2n1
38 | 124 | CC(C)(C)c1cc(N2CCN(CCCCNC(=O)c3cn4ccccc4n3)CC2)cc(C(C)(C)C)c1
39 | 25 | CN(C)Cc1c(C(=O)NCCCCN2CCN(c3cc(C(F)(F)F)nc(C(C)(C)C)n3)CC2)[nH]c2ccccc12
40 | 2010 | Cc1nc(N2CCN(CCCCNC(=O)c3cn4ccccc4n3)CC2)cc(C(F)(F)F)n1

What follows are compounds tested against T2, D(2) dopamine receptor. Conditions: CHO, 1 uM.

Row | inhibition [%] | SMILES
41 | < 30 | CC(C)(C)c1nc(N2CCN(CCCCNC(=O)[C@H]3CC[C@H](c4ccccc4)CC3)CC2)cc(C(F)(F)F)n1
